Screening data deposited in PubChem by several laboratories.
The list is not random: actives were taken first. Their share in the collection is about 4%.
UPR CHOP act: activators of apoptotic CHOP UPR arm, primary screen, cell-based, CHO-CHOP luciferase reporter, luminescence, uHTS | UPR activation; percent of tunicamycin response over DMSO baseline | activation, % at 10 µM | hit rate 0.34% among 330,000;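 active means at 10 µM dose, activation of 40% or more, normalized to positive control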
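assay system = CHO CHOP reporter cells | amount = 500 CHO-CHOP cells per well | buffer or medium = F12 with 10% FBS | incubation = 16-18 h cell attachment, then 6 h compound exposure, 37 °C | detection = luminescence read with Steady-Glo | read-out = percent activation relative to tunicamycin control | controls = tunicamycin high control, DMSO low control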
UPR XBP1 act: activators of adaptive XBP1 UPR arm, primary screen, cell-based, CHO-XBP1 luciferase reporter, luminescence, uHTS; IRE1-XBP1 UPR activation; percent of tunicamycin response, DMSO as zero; activation, % at 20 µM; AID 463104, 2010; hit rate 0.33% among 330,000;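 active means versus positive control, 20 µM dose yields 30% or more activation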
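Material: CHO cell line with stable XBP1 luciferase reporter; buffer or medium: F12 medium containing 10% fetal bovine serum; compound: single point, 20 µM final compound, 1% DMSO; incubation: 6 h treatment, 37 °C; measured by: glow luminescence from Steady-Glo reagent; evaluation: activation, % of tunicamycin; control set: tunicamycin high, DMSO low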
Exocytosis inh: LAMP-1 surface exposure blockers, TALL-104 cells – cell-based, flow cytometry, MLPCN library, primary screen | hit rate 0.66% among 360,000 | TALL-104 LAMP-1 surface exposure; cells stimulated with thapsigargin and PMA | inhibition, % at 10 µM;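 active means inhibition above about 55%, limit read from the data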
ABHD5-PLIN5 inh: ABHD5-PLIN5 interaction inhibitors, primary screen, cell lysate, split luciferase complementation, luminescence. Perilipin-5 (Homo sapiens) + 1-acylglycerol-3-phosphate O-acyltransferase ABHD5 (Homo …. Split G. princeps luciferase complementation, 4 h. inhibition, % at 4 µM. hit rate 0.78% among 360,000;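 active means inhibition above the mean inhibition across every tested compound plus 3 SD, cut at about 22% in these data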
Mdm2-MdmX inh: inhibitors of human Mdm2-MdmX association, primary screen, cell-based, luminescence, split luciferase, SaOS-2, uHTS | Protein Mdm4 (Homo sapiens) + E3 ubiquitin-protein ligase Mdm2 (Homo sapiens), … | SaOS-2 split-luciferase Mdm2/MdmX complementation | inhibition, % at 8 µM | hit rate 3% among 330,000 | AID 485346, 2010;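 active means inhibition of at least 50% at 8 µM in the primary screen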
ABHD5-PLIN5 conf: ABHD5-PLIN5 interaction inhibitors, confirmation, biochemical, luminescence | hit rate 67% among 2,200 | AID 651612, 2012 | inhibition, % at 4 µM | shares compounds with ABHD5-PLIN5 inh; in the data active means inhibition above about 23%
HNF4 split-luc: HNF4 dimerization inhibitors, counter-screen for ABHD5-PLIN5 interaction inhibitor project, biochemical, split-luciferase complementation, luminescence; hit rate 77% among 2,200; shares compounds with ABHD5-PLIN5 inh; inhibition, % at 4 µM;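 active means mean inhibition across replicate wells exceeding the computed hit threshold, cut at about 13% in these data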;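 further: light from luciferase halves that rejoin when HNF4 fusion proteins dimerize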
Target sequence (P41235 whole entry, looked up, the tested form may be a part): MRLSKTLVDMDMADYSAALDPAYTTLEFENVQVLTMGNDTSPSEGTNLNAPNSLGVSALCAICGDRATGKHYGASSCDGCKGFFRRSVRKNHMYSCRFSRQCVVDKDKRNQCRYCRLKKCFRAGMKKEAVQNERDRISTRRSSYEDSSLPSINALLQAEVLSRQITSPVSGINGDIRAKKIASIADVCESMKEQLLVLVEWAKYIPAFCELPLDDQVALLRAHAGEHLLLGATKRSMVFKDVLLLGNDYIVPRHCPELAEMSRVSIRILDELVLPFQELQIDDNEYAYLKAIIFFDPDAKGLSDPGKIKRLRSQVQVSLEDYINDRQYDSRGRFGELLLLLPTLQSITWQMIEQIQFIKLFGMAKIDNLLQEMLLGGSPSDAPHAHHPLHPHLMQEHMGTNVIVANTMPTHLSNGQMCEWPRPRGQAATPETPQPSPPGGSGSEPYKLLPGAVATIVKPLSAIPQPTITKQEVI
Hits are given with their value; i = inactive; nt = no result given; ! = repeats disagree.

SMILES	UPR CHOP act	UPR XBP1 act	Exocytosis inh	ABHD5-PLIN5 inh	Mdm2-MdmX inh	ABHD5-PLIN5 conf	HNF4 split-luc
CN1CCS/C1=C/C=C1/SC(=S)N(Cc2ccccc2)C1=O	nt	nt	i	25	nt	22	18
Cc1cccc(OCc2n[nH]c(=S)n2C2CCCCC2)c1	i	i	i	i	i	nt	nt
CCOc1ccccc1C(=O)NCC(=O)OCC(=O)N1C(C)CCCC1C (configuration not stated)	i	i	i	i	i	nt	nt
CCc1nc(OCc2ccco2)c2sc3nc4c(cc3c2n1)COC(C)(C)C4	i	i	i	33	i	47	74
COc1ccc(CN2C(=O)CCC2(C)c2nnnn2-c2c(C)cccc2C)cc1 (configuration not stated)	nt	nt	i	i	nt	nt	nt
CCCCn1c(=NC(=O)c2ccco2)c(C(=O)OCC)cc2c(=O)n3cccc(C)c3nc21	i	i	i	37	i	i	14
CCOc1ccc(C(c2c(O)nc(SC)[nH]c2=O)c2c(O)nc(SC)[nH]c2=O)cc1	i	i	i	34.5	i	83.4	76.9
COC(=O)c1ccc(-n2nnnc2SCC(=O)Nc2cc(OC)ccc2OC)cc1	i	i	i	i	i	nt	nt
CCCC(C)NC(=O)Cn1c(=O)c2c(ncn2CCC(C)C)n(Cc2ccccc2)c1=O (configuration not stated)	i	i	i	i	i	nt	nt
O=C(CCc1ccccc1)Nc1cccc([N+](=O)[O-])c1	i	i	i	i	i	nt	nt
CS(=O)(=O)N(CC(=O)N1CCCCC1)Cc1ccc(Cl)cc1	i	i	i	i	i	nt	nt
O=C(NNC(=O)C(Cl)Cl)c1cnn(-c2ccccc2)c1C(F)(F)F	i	i	i	i	i	nt	nt
CCC(c1nnnn1Cc1ccco1)N(Cc1cc2cc(C)cc(C)c2[nH]c1=O)CC1CCCO1 (configuration not stated)	i	i	i	28	i	i	i
COc1ccccc1C(=O)Nc1sc(C(=O)N2CCCC2)c(C)c1C#N	i	i	i	60	i	i	i
Cc1ccc(NC(=O)CSc2nnc(-c3ccco3)c(-c3ccco3)n2)cc1	i	i	i	27	i	94	65
CCCCOc1ccc(C(=O)NCC(=O)NCCOc2ccc(C)cc2)cc1	i	i	i	i	i	nt	nt
COc1ccccc1N(C(C)=O)C1=C(Cl)C(=O)c2ccccc2C1=O	nt	nt	60	93	nt	100	111
CC1(c2nnc(-c3ccccc3)o2)CC(c2cccnc2)=NO1 (configuration not stated)	i	i	i	i	i	nt	nt
O=[N+]([O-])c1ccc(/C=N/Nc2nc(-c3ccccc3)c3cc(Br)ccc3n2)o1	i	i	i	i	i	nt	nt
Cn1cnc([N+](=O)[O-])c1NC(C)(C)C	i	i	i	i	i	nt	nt
O=C(Oc1ccc(Br)cc1C(=O)/C=C/c1ccccc1F)c1ccco1	i	i	i	73	i	99	93
COc1ccc(OC(=O)c2cnc3n(c2=O)CCS3)cc1	i	i	i	41	i	i	i
O=C(N/N=C/c1ccc(Cl)cc1)C(=O)N1CCCCCC1	i	i	i	i	i	nt	nt
Cc1ccccc1Oc1nc2c(C)cccn2c(=O)c1/C=C(\C#N)C(=O)NC1CCS(=O)(=O)C1 (configuration not stated)	i	i	82	46	i	62	49
CCCC(=O)NC1=C(Cl)C(=O)c2ccccc2C1=O	nt	nt	i	48	nt	64	101
SMILES	UPR CHOP act	UPR XBP1 act	Exocytosis inh	ABHD5-PLIN5 inh	Mdm2-MdmX inh	ABHD5-PLIN5 conf	HNF4 split-luc
CCOC(=O)C1=C(C)N(c2ccccc2)C(=O)/C1=C\c1ccc(O)c(OC)c1	i	i	i	26	i	39	49
CC(C)Oc1ccc(C(=O)/C=C2/C(=O)Nc3ccccc32)cc1	i	i	i	62	i	82	86
COc1cc(NC(=O)c2ccccc2)c(OC)cc1NC(=O)CN1CCOCC1	i	i	i	i	i	nt	nt
CC(=O)Nc1ccc(C(=O)Nc2nc(-c3ccccn3)cs2)cc1	i	i	i	i	i	nt	nt
Cc1ccc(O)c(CN(C)Cc2cc(C)ccc2O)c1	nt	nt	i	i	nt	nt	nt
NC(=O)CCC(C(=O)O)N1C(=O)c2ccc(O)cc2C1=O (configuration not stated)	i	i	i	i	i	nt	nt
Nc1c(Cl)cc(-c2csc(N3CCCC3c3nc4cc(Cl)c(Cl)cc4n3CCCO)n2)cc1Cl (configuration not stated)	i	i	i	i	i	nt	nt
Cc1ccc2nc(N(CCN(C)C)C(=O)/C=C/c3cccs3)sc2c1	i	i	56	35	i	i	i
N#Cc1c(NCCCO)nc(-c2ccco2)c2c1CCCC2	i	i	i	35	i	i	21
COc1cc([N+](=O)[O-])cc(/C=N/NC(=O)Cn2nccc2C)c1O	i	i	i	i	i	nt	nt
Cc1ccc(-c2nc(=S)c3c(n2Cc2ccco2)CCCC3)cc1	nt	nt	i	i	nt	nt	nt
COc1ccc(/C=C\C(=O)CC(O)(c2ccccc2)C(F)(F)F)cc1 (configuration not stated)	i	i	i	53	i	79	55
NC(=O)c1c(NC(=S)Nc2ccc(F)cc2)sc2c1CCCC2	i	i	i	i	i	nt	nt
O=C(CNC(=O)c1ccccc1)NCC(=O)OCc1ccccc1Cl	i	i	i	i	i	nt	nt
CCCCCn1c(=NC(=O)c2ccco2)c(C(=O)OCC)cc2c(=O)n3ccccc3nc21	i	i	i	56!	i	i	25
Cc1cn([C@@H](CCCCNC(=O)OC(C)(C)C)C(=O)NCCCCCCCCCCC(=O)N2CCN(C(=O)OC(C)(C)C)CC2)nn1	i	i	i	24	i	i	i
COc1ccc(/C=C2\COc3ccccc3C2=O)cc1OC	i	i	i	33	i	76	71
CCCCN(C)c1c(C)nc2ccc(C(=O)NCCCn3ccnc3)cn12	nt	nt	i	i	nt	nt	nt
O=C(NC1CCCC1)c1ccc(CSCc2ccccc2F)o1	i	i	i	i	i	nt	nt
Cc1cccc(C)c1OCc1cn(CC(=O)c2ccc(O)cc2)nn1	nt	nt	i	45.0	nt	65.9	36.8
O=C(O)/C=C/C(=O)c1ccc(O)cc1	i	i	i	86	i	96	104
